Here are results for one compound from ChEMBL document CHEMBL2010797, “Exploring aigialomycin d and its analogues as protein kinase inhibitors for cancer targets” (ACS Med Chem Lett, 2011).

Molecules are shown by their SMILES.

Experiment [1] concerns the target Cyclin-dependent kinase 1 (Homo sapiens, UniProt P06493). The experiment can be described thus: Inhibition of CDK1.
For experiment [2], the target named is T1, Receptor-type tyrosine-protein kinase FLT3 (Homo sapiens, UniProt P36888).
T1 sequence (P36888 whole entry): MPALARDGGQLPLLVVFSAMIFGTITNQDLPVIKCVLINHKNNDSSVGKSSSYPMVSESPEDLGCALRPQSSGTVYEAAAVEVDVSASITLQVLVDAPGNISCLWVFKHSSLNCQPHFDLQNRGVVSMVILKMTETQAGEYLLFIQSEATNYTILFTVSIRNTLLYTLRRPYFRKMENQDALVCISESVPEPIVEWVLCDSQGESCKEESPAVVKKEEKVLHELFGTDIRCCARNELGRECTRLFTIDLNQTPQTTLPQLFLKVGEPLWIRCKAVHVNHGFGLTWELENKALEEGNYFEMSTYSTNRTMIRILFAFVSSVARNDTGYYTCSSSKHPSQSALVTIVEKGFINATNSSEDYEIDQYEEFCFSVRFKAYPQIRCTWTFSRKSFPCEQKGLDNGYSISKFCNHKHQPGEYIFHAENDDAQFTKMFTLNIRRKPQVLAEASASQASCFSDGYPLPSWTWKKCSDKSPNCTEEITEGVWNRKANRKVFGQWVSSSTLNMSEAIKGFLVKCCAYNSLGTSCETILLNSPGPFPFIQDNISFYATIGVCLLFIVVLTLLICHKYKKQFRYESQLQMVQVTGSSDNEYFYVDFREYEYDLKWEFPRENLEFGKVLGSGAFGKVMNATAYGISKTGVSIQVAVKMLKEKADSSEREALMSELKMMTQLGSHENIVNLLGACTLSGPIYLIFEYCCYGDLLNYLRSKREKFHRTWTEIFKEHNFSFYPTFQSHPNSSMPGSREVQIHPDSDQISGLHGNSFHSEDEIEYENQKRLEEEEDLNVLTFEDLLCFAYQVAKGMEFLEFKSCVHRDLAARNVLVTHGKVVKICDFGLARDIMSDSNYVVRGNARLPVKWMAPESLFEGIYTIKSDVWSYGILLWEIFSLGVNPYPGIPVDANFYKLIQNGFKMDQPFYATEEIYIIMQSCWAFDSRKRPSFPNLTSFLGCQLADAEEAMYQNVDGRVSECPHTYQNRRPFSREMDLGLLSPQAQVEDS
The experiment is described as follows: Inhibition of FLT3.

The target of experiment [3] is T2, Serine/threonine-protein kinase PLK4 (Homo sapiens, UniProt O00444).
T2 sequence (O00444 whole entry): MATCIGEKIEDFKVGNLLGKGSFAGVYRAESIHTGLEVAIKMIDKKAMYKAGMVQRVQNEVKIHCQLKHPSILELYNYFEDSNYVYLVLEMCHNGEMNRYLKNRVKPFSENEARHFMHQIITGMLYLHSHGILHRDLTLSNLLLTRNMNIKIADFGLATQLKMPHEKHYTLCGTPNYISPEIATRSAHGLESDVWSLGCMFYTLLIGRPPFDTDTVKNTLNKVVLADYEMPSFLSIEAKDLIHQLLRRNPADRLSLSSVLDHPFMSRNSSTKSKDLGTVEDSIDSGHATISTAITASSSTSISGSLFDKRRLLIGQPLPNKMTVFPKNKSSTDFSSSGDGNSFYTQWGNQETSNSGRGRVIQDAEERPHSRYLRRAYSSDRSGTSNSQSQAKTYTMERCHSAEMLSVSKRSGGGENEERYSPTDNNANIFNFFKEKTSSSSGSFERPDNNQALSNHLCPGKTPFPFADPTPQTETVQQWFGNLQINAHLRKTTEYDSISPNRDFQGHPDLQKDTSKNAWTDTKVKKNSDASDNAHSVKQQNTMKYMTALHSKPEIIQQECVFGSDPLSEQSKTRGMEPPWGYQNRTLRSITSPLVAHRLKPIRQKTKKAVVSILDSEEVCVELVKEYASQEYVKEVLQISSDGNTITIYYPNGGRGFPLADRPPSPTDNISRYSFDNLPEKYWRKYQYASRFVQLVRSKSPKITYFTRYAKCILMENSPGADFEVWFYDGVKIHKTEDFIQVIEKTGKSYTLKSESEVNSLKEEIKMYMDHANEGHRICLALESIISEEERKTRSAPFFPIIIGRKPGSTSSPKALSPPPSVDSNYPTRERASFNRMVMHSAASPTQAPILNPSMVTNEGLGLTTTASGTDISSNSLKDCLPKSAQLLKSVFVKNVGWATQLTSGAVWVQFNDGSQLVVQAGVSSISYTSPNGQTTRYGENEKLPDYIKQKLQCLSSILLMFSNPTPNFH
The experiment is described as follows: Inhibition of PLK4.

Experiment [4] has as its target T3, Protein kinase C epsilon type (Homo sapiens) (UniProt Q02156).
T3 sequence (whole entry): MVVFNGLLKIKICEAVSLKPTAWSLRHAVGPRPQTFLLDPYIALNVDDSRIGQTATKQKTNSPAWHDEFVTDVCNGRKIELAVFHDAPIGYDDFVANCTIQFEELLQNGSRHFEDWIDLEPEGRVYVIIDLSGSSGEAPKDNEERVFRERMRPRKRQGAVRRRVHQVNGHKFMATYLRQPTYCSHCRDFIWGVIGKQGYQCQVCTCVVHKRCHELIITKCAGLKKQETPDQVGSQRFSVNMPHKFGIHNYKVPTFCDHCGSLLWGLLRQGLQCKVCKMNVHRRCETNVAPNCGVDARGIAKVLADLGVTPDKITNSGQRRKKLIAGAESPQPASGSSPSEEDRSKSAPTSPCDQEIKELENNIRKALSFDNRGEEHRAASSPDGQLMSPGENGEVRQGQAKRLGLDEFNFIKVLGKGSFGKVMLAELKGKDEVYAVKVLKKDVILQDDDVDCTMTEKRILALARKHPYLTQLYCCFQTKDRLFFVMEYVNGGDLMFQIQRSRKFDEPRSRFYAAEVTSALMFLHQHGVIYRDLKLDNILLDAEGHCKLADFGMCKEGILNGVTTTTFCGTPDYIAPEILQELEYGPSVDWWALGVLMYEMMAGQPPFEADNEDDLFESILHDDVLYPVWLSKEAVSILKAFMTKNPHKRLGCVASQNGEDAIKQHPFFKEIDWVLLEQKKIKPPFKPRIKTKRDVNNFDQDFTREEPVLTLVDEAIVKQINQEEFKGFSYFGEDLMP
The experiment can be described thus: Inhibition of PRKCE assessed as enzyme activity at 10 uM relative to control. Further details: scale not given: the % may be the effect or the level left. The gist of the method: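 Single-point test at 10 μM in a 96-kinase screening panel. Reported as % of a DMSO negative control, where a lower value means stronger inhibition.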

The target in experiment [5] is T4, Protein kinase C epsilon type (Homo sapiens, UniProt Q02156).
T4 sequence (Q02156 whole entry): T3 sequence (whole entry)
The experiment can be described thus: Inhibition of PRKCE.

Experiment [6] addresses MAP kinase-interacting serine/threonine-protein kinase 1 (Homo sapiens, UniProt Q9BUB5). The experiment can be described thus: Inhibition of MNK1.

MAP kinase-interacting serine/threonine-protein kinase 1, sequence (Q9BUB5 whole entry): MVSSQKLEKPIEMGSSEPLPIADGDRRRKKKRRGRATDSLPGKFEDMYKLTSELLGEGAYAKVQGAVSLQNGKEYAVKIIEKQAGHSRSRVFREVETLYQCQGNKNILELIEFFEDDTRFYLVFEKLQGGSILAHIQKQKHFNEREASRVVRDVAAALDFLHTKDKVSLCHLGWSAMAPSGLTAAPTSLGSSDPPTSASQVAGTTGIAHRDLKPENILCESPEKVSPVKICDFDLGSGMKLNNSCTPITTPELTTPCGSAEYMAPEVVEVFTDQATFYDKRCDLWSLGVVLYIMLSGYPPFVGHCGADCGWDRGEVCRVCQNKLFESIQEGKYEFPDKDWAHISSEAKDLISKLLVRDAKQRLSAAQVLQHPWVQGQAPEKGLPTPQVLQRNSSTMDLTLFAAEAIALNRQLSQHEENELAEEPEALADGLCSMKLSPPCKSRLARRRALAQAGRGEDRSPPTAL
Cyclin-dependent kinase 1, sequence (P06493 whole entry): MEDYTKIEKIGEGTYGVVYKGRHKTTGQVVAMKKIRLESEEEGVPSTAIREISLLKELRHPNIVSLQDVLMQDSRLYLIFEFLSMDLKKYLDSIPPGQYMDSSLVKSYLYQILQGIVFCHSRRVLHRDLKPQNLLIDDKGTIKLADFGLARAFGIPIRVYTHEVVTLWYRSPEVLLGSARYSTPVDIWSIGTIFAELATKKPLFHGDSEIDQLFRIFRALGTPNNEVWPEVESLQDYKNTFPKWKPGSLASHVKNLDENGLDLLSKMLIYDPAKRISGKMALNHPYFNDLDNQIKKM

By IC50 is commonly meant the midpoint of a concentration-inhibition curve. A word on the Kd: it is the free concentration of one partner at which half of the binding sites on the other are occupied at equilibrium, for simple one-to-one binding. `C[C@H]1C/C=C/[C@@H](O)[C@@H](O)CC/C=C/c2cc(O)cc(O)c2C(=O)O1` [AIGIALOMYCIN D]: the concentration for half-maximal inhibition (IC50) in experiment [1] was determined as 6 µM; in experiment [6], 40 µM. The Kd in experiment [2] was determined as 0.3 µM; in experiment [3], 0.26 µM; in experiment [5], 12 µM. Further, the Activity in experiment [4] turned out to be 7.2%.
